Only a selection was taken, and hits are over-represented in it overall.
GSH fluor – GSH bead compound fluorescence profile; GSH beads flow cytometry, compound fluorescence 488/530 nm; hits give high values; fluorescence (KMESF) at 10 µM; 0.25% of 190,000 active; in the data active = fluorescence above about 89;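 note: glutathione beads carrying GST-tagged Bcl family fusion proteins plus one bare bead set; values are compound well signal with DMSO vehicle wells as background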
Avidin bead fluor – avidin bead compound fluorescence profile; fluorescence (KMESF) at 10 µM; 0.38% of 220,000 active; Avidin beads, compound fluorescence 488/530 nm, flow cytometry; hits give high values; in the data active = fluorescence above about 47
Lmaj promast – inhibitors of Leishmania major promastigote growth | 9% of 200,000 active | AID 1063 | Leishmania major promastigotes, resazurin fluorescence viability | inhibition, % at 10 µM;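 note: promastigotes grown with compound for 44 hours at 28 °C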
PKD1 kinase inh – PKD1 (human) kinase inhibition; Q15139; PKD1 kinase fluorescence polarization assay; inhibition, % (concentration not given with the values); 0.056% of 200,000 active; AID 797
ABCG2 block – blocks JC-1 efflux by human ABCG2 transporter. Q9UNQ0. IgMXP3 cells, flow cytometry. inhibition, % at 6.6 µM. 0.1% of 190,000 active;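 active = inhibition above 80%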;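 note: 0% = DMSO and 100% = nicardipine control wells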
Target sequence (Q9UNQ0 whole entry, looked up): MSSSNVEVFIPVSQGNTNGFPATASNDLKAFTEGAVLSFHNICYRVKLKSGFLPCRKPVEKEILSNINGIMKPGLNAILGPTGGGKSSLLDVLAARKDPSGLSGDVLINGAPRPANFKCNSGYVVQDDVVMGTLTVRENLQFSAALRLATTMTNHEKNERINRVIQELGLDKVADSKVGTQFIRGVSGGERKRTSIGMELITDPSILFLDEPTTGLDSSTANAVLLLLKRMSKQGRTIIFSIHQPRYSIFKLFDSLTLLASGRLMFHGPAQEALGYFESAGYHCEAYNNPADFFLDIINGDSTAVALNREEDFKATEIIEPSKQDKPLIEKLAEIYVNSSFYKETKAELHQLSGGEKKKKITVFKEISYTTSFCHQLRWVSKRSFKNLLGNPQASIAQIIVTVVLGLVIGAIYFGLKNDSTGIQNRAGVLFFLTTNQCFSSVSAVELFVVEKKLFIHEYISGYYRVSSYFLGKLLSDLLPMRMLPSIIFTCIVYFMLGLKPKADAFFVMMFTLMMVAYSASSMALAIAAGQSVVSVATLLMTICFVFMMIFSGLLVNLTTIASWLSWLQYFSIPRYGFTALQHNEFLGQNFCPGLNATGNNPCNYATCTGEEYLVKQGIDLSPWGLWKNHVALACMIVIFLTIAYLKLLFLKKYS
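Test system: ABCG2 IgMXP3 and barcoded ABCB1 CCRF-Adr cell mix; Schedule: cells with compound and JC-1, 10 min at 25 °C, rotating, no wash; Technique: flow cytometry of retained JC-1 fluorescence; Measure: % inhibition of efflux relative to nicardipine and DMSO; Controls: nicardipine high and DMSO low controls.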
ABCB1 block – human ABCB1 inhibition, ABCG2 as counter-screen | P08183 | 0.067% of 190,000 active | CCRF-Adr cells, JC-1 efflux, flow cytometry | inhibition, % at 6.6 µM | AID 1326; in the data active = inhibition above about 40%;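 note: 0% = vehicle and 100% = reference inhibitor; higher value means more JC-1 retained so stronger ABCB1 efflux block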
L major 1uM – inhibitors of Leishmania major promastigote growth, repeat at 1 uM; inhibition, % at 1 µM; shares compounds with Lmaj promast; 13% of 1,100 active; L. major promastigote growth, resazurin fluorescence, 48 h;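 active = inhibition above about 50% in both repeat tests, limit read from the data; inconclusive = one repeat under the set limit, the other over it; inactive = both repeats under the set limit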
Starred values were filed as active, the others as inactive; ? = inconclusive; . = no result given. Cut-off read from the data, not from the text of the source, unless noted: active = inhibition above about 50%; inactive = the rest.

SMILES	GSH fluor	Avidin bead fluor	Lmaj promast	PKD1 kinase inh	ABCG2 block	ABCB1 block	L major 1uM
COc1cc(C2C(C#N)=C(N)N(c3cccnc3)C3=C2C(=O)CCC3)ccc1O (stereo not given)	43	3	-4	-4	1	0	.
Brc1ccc(Oc2ncc(CN3CCN(c4ccccc4)CC3)s2)cc1	36	6	-4	2	0	0	.
O=C(CN1CCN(Cc2ccccc2)CC1)c1ccc(Br)cc1	26	7	82*	-10	-1	0	9
O=C1/C(=C/c2ccc(O)cc2)SC(=S)N1Cc1cccnc1	5	13	60*	1	-3	0	-13
COc1ccc(C(=O)NC(=S)NNC(=O)c2cnccn2)cc1	12	13	100*	-11	-2	-1	6
O=C(NC(=S)N(Cc1ccccc1)c1ccccn1)C1CC1	11	12	-4	-1	0	0	.
Cc1ccc(-c2nnc(N3CCN(c4ccccn4)CC3)c3ccccc23)cc1	31	13	91*	-3	11	11	6
CCN(CC)CCN1C2=C(C(=O)CC(C)(C)C2)C(c2cccc(F)c2)C2=C1CC(C)(C)CC2=O	10	14	22	2	4	3	.
CCCCc1ccc(NC2=NCC(=O)N2CCc2ccccc2)cc1	13	12	-4	-7	1	0	.
CCN1CCCC1CN=Cc1c(O)n(-c2ccccc2)c(=O)c2ccccc12 (stereo not given)	12	21	55*	-6	1	0	3
COc1cc2c3nnc(-c4ccc(F)cc4)c-3cn(Cc3ccc(F)cc3)c2cc1OC	19	6	97*	6	4	0	-17
CCOC(=O)N=Nc1c2ccccc2c2nc3no[nH]c3nc12	12	9	101*	-3	8	2	100*
CCOC(=O)/C(=C/c1c(C)n(C)c2ccc([N+](=O)[O-])cc12)C(C)=O	9	4	83*	-2	2	1	22
N#C/C(=C\c1cn(CCOc2ccccc2)c2ccccc12)C(=O)NCc1cccs1	21	12	55*	-8	-5	-1	-13
CC(Oc1ccc(Cl)cc1)C(=O)N/N=C/c1ccsc1 (stereo not given)	11	13	-3	-4	3	0	.
C=CCn1c(=O)c2c3c(sc2n2c(Nc4ccccc4)nnc12)CCCC3	14	24	52*	-4	0	0	.
Cc1ccc(S(=O)(=O)/N=C(\CCl)N2CCOCC2)cc1	25	3	87*	-5	2	0	49
CC(C)C[C@H](NC(=O)OC(C)(C)C)C(=O)N/N=C/C1=Cc2ccccc2OC1C (stereo not given in full)	36	15	98*	1	17	1	-4
Cc1ccc2nc3cc([N+](=O)[O-])cc([N+](=O)[O-])c3cc2c1	11	8	101*	-8	-1	-1	100*
CCC(CC)NCC(O)COc1ccc(Br)cc1 (stereo not given)	26	10	66*	0	3	1	6
Cc1ccc(C2CC(=O)c3cnn(-c4nc(C)cc(C)n4)c3C2)cc1 (stereo not given)	14	10	75*	-6	9	1	16
O=C(/C=C1\NC2(CCCC2)Cc2ccccc21)N1CCOCC1	16	11	88*	-10	2	1	-2
O=C(NC1CCS(=O)(=O)C1)Oc1ccc(Cl)cc1 (stereo not given)	35	18	1	-1	-2	-1	.
CCOC(=O)C1=C(C)NC(=O)CC1c1cc(OC)c(OC)cc1Br (stereo not given)	13	8	4	0	1	1	.
CC(C)(C)C(=O)/C=c1\[nH]c(=O)/c(=C\c2ccc(F)cc2)s1	24	27	73*	-8	33	0	-4
SMILES	GSH fluor	Avidin bead fluor	Lmaj promast	PKD1 kinase inh	ABCG2 block	ABCB1 block	L major 1uM
CCSC1=C(C#N)C(c2cccs2)C(C(=O)OC)=C(C)N1 (stereo not given)	13	6	24	-2	9	0	.
Cc1ccc2nc(Cl)c3nnnn3c2c1	18	8	100*	0	12	0	93*
O=C(CSc1nc2ccccc2[nH]1)N1CCN(c2ccc(F)cc2)CC1	28	8	58*	0	25	3	-3
Cc1ccc(CNC(=O)CSc2nc3ccccc3c(=O)n2CCCO)cc1	14	13	5	-3	13	3	.
CN(C)S(=O)(=O)c1cccc(-c2cn3cc(Cl)ccc3n2)c1	13	14	99*	-10	4	1	-9
CC1(C)Cc2c(ccc3ccccc23)/C(=C/C(=O)N2CCCCC2)N1	18	20	18	-4	7	2	.
O=C(OCCn1cncn1)c1cc2ccccc2oc1=O	52	10	2	4	0	0	.
Cc1cccc2c(CC(=O)O)noc12	4	13	79*	2	-4	0	-3
c1ccc(-c2ccc(CN3CCN(c4ncccn4)CC3)cc2)cc1	31	13	-1	5	9	1	.
OCCC1CN(Cc2cccc(C(F)(F)F)c2)CCN1Cc1ccccc1 (stereo not given)	13	5	80*	8	2	1	?
COC(=O)c1cc(=O)n(Cc2ccc(OC)cc2)c(=NCc2ccc(OC)cc2)s1	12	13	7	-1	7	2	.
CC1CCC2C(=O)N(c3ccc(C(=O)NCc4ccccc4)cc3)C(=O)C2C1 (stereo not given)	7	3	-10	-14	1	2	.
CCCN(Cc1cc2ccc(C)cc2[nH]c1=O)S(=O)(=O)c1ccccc1	22	21	64*	-6	13	3	-12
O=C(Nc1nc(-c2ccccc2)cs1)c1ccc(N2CCOCC2)c([N+](=O)[O-])c1	10	25	98*	-8	-4	-1	14
CCOC(=O)Cc1cc(-c2ccc(F)cc2)nc2ccc3ccccc3c12	10	14	68*	-3	-1	0	7
CCN(CC)CCN1C(=O)C(=O)/C(=C(/O)c2ccc(OC(C)C)cc2)C1c1cccs1 (stereo not given)	.	8	.	.	.	.	.
O=C(C1CCCN(Cc2ccccc2F)C1)N1CCc2ccccc2C1 (stereo not given)	.	9	.	.	.	.	.
COC(=O)c1[nH]c2ccc(C)cc2c1NC(=O)Nc1ccc(OC)cc1	33	10	-3	16	10	0	.
CCOC(=O)N1CCN(C(=O)c2ccc(Oc3ccc([N+](=O)[O-])cc3)cc2)CC1	17	9	-3	-4	0	0	.
COC(=O)CS(=O)(=O)c1nnc([C@H](Cc2ccccc2)NC(=O)OC(C)(C)C)o1	8	8	101*	-7	-1	0	0
Cc1noc(/C=C/c2ccco2)c1S(=O)(=O)N1CCC(C(=O)NCc2ccco2)CC1	22	31	77*	6	0	0	-15
